From ChEMBL document CHEMBL1926569, “Novel (E)-1-(4-methyl-2-(alkylamino)thiazol-5-yl)-3-arylprop-2-en-1-ones as potent antimicrobial agents” (2011)
Converted amounts (≈) assume the structure as drawn.

How the values were obtained:
Trichoderma viride [1] = test: Antifungal activity against Trichoderma viride IAM 5061 incubated for 72 hrs followed by serial sub-cultivation for 72 hrs by serial dilution technique; assay type: functional; settings: IAM 5061, 72 h
Outline: (§1)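 MFC: material from 72 h malt broth microdilution wells was serially sub-cultured into fresh broth plates and incubated a further 72 h at 28 °C. Fungicidal concentration is taken from growth after sub-culture. Duplicate, repeated three times.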

Listeria monocytogenes [2] = test: Antibacterial activity against Listeria monocytogenes NCTC 7973 incubated for 24 hrs followed by serial sub-cultivation for 24 hrs by microdilution; assay type: functional; settings: NCTC 7973, 24 h
Outline: (§2)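 MBC: after the 24 h LB broth microdilution (1.0 × 10⁴ CFU per well, 160 rpm), wells were serially sub-cultured into fresh broth plates and incubated a further 24 h. MBC is the lowest concentration with no visible growth, taken as 99.5% killing of the original inoculum. Duplicate, repeated three times.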

Aspergillus fumigatus [3] = test: Antifungal activity against Aspergillus fumigatus isolated from human incubated for 72 hrs followed by serial sub-cultivation for 72 hrs by serial dilution technique; assay type: functional; outline: as §1
Candida albicans [4] = test: Ratio of bifonazole to compound for Candida albicans isolated from human; assay type: functional
Talaromyces funiculosus [5] = test: Ratio of bifonazole to compound for Penicillium funiculosum ATCC 36839; assay type: functional
Listeria monocytogenes [6] = test: Antibacterial activity against Listeria monocytogenes NCTC 7973 after 24 hrs by microdilution method; assay type: functional; settings: NCTC 7973, 24 h
Outline: (§3)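 Broth microdilution in 96-well plates. Bacterial suspensions were adjusted in sterile saline to 1.0 × 10⁵ CFU/ml, prepared daily and kept at 4 °C. Compound was added to LB broth with 1.0 × 10⁴ CFU per well and shaken at 160 rpm for 24 h at […] (so in the source). MIC is the lowest concentration with no visible growth under a binocular microscope. OD655 was also read. Duplicate, repeated three times.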

Escherichia coli [7] = test: Antibacterial activity against Escherichia coli ATCC 35210 after 24 hrs by microdilution method; assay type: functional; settings: ATCC 35210, 24 h; outline: as §3
Talaromyces funiculosus [8] = test: Antifungal activity against Penicillium funiculosum ATCC 36839 incubated for 72 hrs followed by serial sub-cultivation for 72 hrs by serial dilution technique; assay type: functional; settings: ATCC 36839, 72 h; outline: as §1
Pseudomonas aeruginosa [9] = test: Antibacterial activity against Pseudomonas aeruginosa ATCC 27853 after 24 hrs by microdilution method; assay type: functional; settings: ATCC 27853, 24 h; outline: as §3
Trichoderma viride [10] = test: Antifungal activity against Trichoderma viride IAM 5061 after 72 hrs by serial dilution technique; assay type: functional; settings: IAM 5061, 72 h
Outline: (§4)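 Modified microdilution in 96-well plates. Fungi were kept on malt agar at 4 °C. Spores were washed off in sterile 0.85% saline with 0.1% Tween 80. Compounds were dissolved at 1 mg/ml in 5% DMSO with 0.1% Tween 80 and added to malt broth with inoculum. Plates were shaken at 160 rpm for 72 h at 28 °C. Duplicate, repeated three times.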

Trichoderma viride [11] = test: Ratio of bifonazole to compound for Trichoderma viride IAM 5061; assay type: functional
Penicillium ochrochloron [12] = test: Antifungal activity against Penicillium ochrochloron ATCC 9112 incubated for 72 hrs followed by serial sub-cultivation for 72 hrs by serial dilution technique; assay type: functional; settings: ATCC 9112, 72 h; outline: as §1
Bacillus cereus [13] = test: Antibacterial activity against clinical isolate of Bacillus cereus incubated for 24 hrs followed by serial sub-cultivation for 24 hrs by microdilution; assay type: functional; outline: as §2
Salmonella typhimurium [14] = test: Antibacterial activity against Salmonella Typhimurium ATCC 13311 incubated for 24 hrs followed by serial sub-cultivation for 24 hrs by microdilution; assay type: functional, Salmonella enterica subsp. enterica serovar Typhimurium; settings: Salmonella enterica, ATCC 13311, 24 h; outline: as §2
Talaromyces funiculosus [15] = test: Antifungal activity against Penicillium funiculosum ATCC 36839 after 72 hrs by serial dilution technique; assay type: functional; settings: ATCC 36839, 72 h; outline: as §4
Enterococcus faecalis [16] = test: Antibacterial activity against Enterococcus faecalis isolated from human after 24 hrs by microdilution method; assay type: functional; outline: as §3
Penicillium ochrochloron [17] = test: Antifungal activity against Penicillium ochrochloron ATCC 9112 after 72 hrs by serial dilution technique; assay type: functional; settings: ATCC 9112, 72 h; outline: as §4
Pseudomonas aeruginosa [18] = test: Antibacterial activity against Pseudomonas aeruginosa ATCC 27853 incubated for 24 hrs followed by serial sub-cultivation for 24 hrs by microdilution; assay type: functional; settings: ATCC 27853, 24 h; outline: as §2
Aspergillus niger [19] = test: Ratio of bifonazole to compound for Aspergillus niger ATCC 6275; assay type: functional
Aspergillus ochraceus [20] = test: Antifungal activity against Aspergillus ochraceus ATCC 12066 after 72 hrs by serial dilution technique; assay type: functional; settings: ATCC 12066, 72 h; outline: as §4
Aspergillus niger [21] = test: Antifungal activity against Aspergillus niger ATCC 6275 incubated for 72 hrs followed by serial sub-cultivation for 72 hrs by serial dilution technique; assay type: functional; settings: ATCC 6275, 72 h; outline: as §1
Candida albicans [22] = test: Antifungal activity against Candida albicans isolated from human after 72 hrs by serial dilution technique; assay type: functional; outline: as §4
Bacillus cereus [23] = test: Antibacterial activity against clinical isolate of Bacillus cereus after 24 hrs by microdilution method; assay type: functional; outline: as §3
Aspergillus flavus [24] = test: Antifungal activity against Aspergillus flavus ATCC 9643 after 72 hrs by serial dilution technique; assay type: functional; settings: ATCC 9643, 72 h; outline: as §4
Aspergillus ochraceus [25] = test: Antifungal activity against Aspergillus ochraceus after 72 hrs by serial dilution technique
Candida albicans [26] = test: Antifungal activity against Candida albicans isolated from human incubated for 72 hrs followed by serial sub-cultivation for 72 hrs by serial dilution technique; assay type: functional; outline: as §1
Aspergillus niger [27] = test: Antifungal activity against Aspergillus niger ATCC 6275 after 72 hrs by serial dilution technique; assay type: functional; settings: ATCC 6275, 72 h; outline: as §4
Micrococcus flavus [28] = test: Antibacterial activity against Micrococcus flavus ATCC 10240 after 24 hrs by microdilution method; assay type: functional; settings: ATCC 10240, 24 h; outline: as §3
Enterococcus faecalis [29] = test: Antibacterial activity against Enterococcus faecalis isolated from human incubated for 24 hrs followed by serial sub-cultivation for 24 hrs by microdilution; assay type: functional; outline: as §2
Staphylococcus aureus [30] = test: Antibacterial activity against Staphylococcus aureus ATCC 6538 incubated for 24 hrs followed by serial sub-cultivation for 24 hrs by microdilution method; assay type: functional; settings: ATCC 6538, 24 h; outline: as §2
Penicillium ochrochloron [31] = test: Ratio of bifonazole to compound for Penicillium ochrochloron ATCC 9112; assay type: functional
Aspergillus ochraceus [32] = test: Antifungal activity against Aspergillus ochraceus ATCC 12066 incubated for 72 hrs followed by serial sub-cultivation for 72 hrs by serial dilution technique; assay type: functional; settings: ATCC 12066, 72 h; outline: as §1
Aspergillus fumigatus [33] = test: Ratio of ketoconazole to compound for Aspergillus fumigatus isolated from human; assay type: functional
Pseudomonas aeruginosa [34] = test: Ratio of ampicillin MIC to compound MIC for Pseudomonas aeruginosa ATCC 27853; assay type: functional
Salmonella typhimurium [35] = test: Antibacterial activity against Salmonella Typhimurium ATCC 13311 after 24 hrs by microdilution method; assay type: functional, Salmonella enterica subsp. enterica serovar Typhimurium; settings: Salmonella enterica, ATCC 13311, 24 h; outline: as §3
Escherichia coli [36] = test: Antibacterial activity against Escherichia coli ATCC 35210 incubated for 24 hrs followed by serial sub-cultivation for 24 hrs by microdilution; assay type: functional; settings: ATCC 35210, 24 h; outline: as §2
Aspergillus ochraceus [37] = test: Ratio of bifonazole to compound for Aspergillus ochraceus ATCC 12066; assay type: functional
Staphylococcus aureus [38] = test: Antibacterial activity against Staphylococcus aureus ATCC 6538 after 24 hrs by microdilution method; assay type: functional; settings: ATCC 6538, 24 h; outline: as §3
Micrococcus flavus [39] = test: Antibacterial activity against Micrococcus flavus ATCC 10240 incubated for 24 hrs followed by serial sub-cultivation for 24 hrs by microdilution; assay type: functional; settings: ATCC 10240, 24 h; outline: as §2
Penicillium ochrochloron [40] = test: Ratio of ketoconazole to compound for Penicillium ochrochloron ATCC 9112; assay type: functional
Aspergillus ochraceus [41] = test: Ratio of ketoconazole to compound for Aspergillus ochraceus ATCC 12066; assay type: functional
Aspergillus flavus [42] = test: Antifungal activity against Aspergillus flavus ATCC 9643 incubated for 72 hrs followed by serial sub-cultivation for 72 hrs by serial dilution technique; assay type: functional; settings: ATCC 9643, 72 h; outline: as §1
Candida albicans [43] = test: Ratio of ketoconazole to compound for Candida albicans isolated from human; assay type: functional

## CCNc1nc(C)c(C(=O)/C=C/c2cccc(F)c2)s1
Trichoderma viride [1]
  MFC: 68.9 µM (≈ 20 µg/mL)
Listeria monocytogenes [2]
  MBC: 86.2 µM (≈ 25 µg/mL)
Aspergillus fumigatus [3]
  MFC: 68.9 µM (≈ 20 µg/mL)
Candida albicans [4]
  Ratio: 10
Talaromyces funiculosus [5]
  Ratio: 10
Listeria monocytogenes [6]
  MIC: 86.2 µM (≈ 25 µg/mL)
Escherichia coli [7]
  MIC: 68.9 µM (≈ 20 µg/mL)
Talaromyces funiculosus [8]
  MFC: 68.9 µM (≈ 20 µg/mL)
Pseudomonas aeruginosa [9]
  MIC: 68.9 µM (≈ 20 µg/mL)
Trichoderma viride [10]
  MIC: 34.5 µM (≈ 10 µg/mL)
Trichoderma viride [11]
  Ratio: 10
Penicillium ochrochloron [12]
  MFC: 68.9 µM (≈ 20 µg/mL)
Bacillus cereus [13]
  MBC: 68.9 µM (≈ 20 µg/mL)
Salmonella typhimurium [14]
  MBC: 51.7 µM (≈ 15 µg/mL)
Talaromyces funiculosus [15]
  MIC: 34.5 µM (≈ 10 µg/mL)
Enterococcus faecalis [16]
  MIC: 51.7 µM (≈ 15 µg/mL)
Penicillium ochrochloron [17]
  MIC: 34.5 µM (≈ 10 µg/mL)
Pseudomonas aeruginosa [18]
  MBC: 68.9 µM (≈ 20 µg/mL)
Aspergillus niger [19]
  Ratio: 10
Aspergillus ochraceus [20]
  MIC: 68.9 µM (≈ 20 µg/mL)
Aspergillus niger [21]
  MFC: 68.9 µM (≈ 20 µg/mL)
Candida albicans [22]
  MIC: 34.5 µM (≈ 10 µg/mL)
Bacillus cereus [23]
  MIC: 51.7 µM (≈ 15 µg/mL)
Aspergillus flavus [24]
  MIC: 68.9 µM (≈ 20 µg/mL)
Aspergillus ochraceus [25]
  MIC: 34.5 µM (≈ 10 µg/mL)
Candida albicans [26]
  MFC: 68.9 µM (≈ 20 µg/mL)
Aspergillus niger [27]
  MIC: 34.5 µM (≈ 10 µg/mL)
Micrococcus flavus [28]
  MIC: 34.5 µM (≈ 10 µg/mL)
Enterococcus faecalis [29]
  MBC: 68.9 µM (≈ 20 µg/mL)
Staphylococcus aureus [30]
  MBC: 103 µM (≈ 30 µg/mL)
Penicillium ochrochloron [31]
  Ratio: 10
Aspergillus ochraceus [32]
  MFC: 86.2 µM (≈ 25 µg/mL)
Aspergillus fumigatus [33]
  Ratio: 10
Pseudomonas aeruginosa [34]
  Ratio: 10
Salmonella typhimurium [35]
  MIC: 51.7 µM (≈ 15 µg/mL)
Escherichia coli [36]
  MBC: 86.2 µM (≈ 25 µg/mL)
Aspergillus ochraceus [37]
  Ratio: 10
Staphylococcus aureus [38]
  MIC: 68.9 µM (≈ 20 µg/mL)
Micrococcus flavus [39]
  MBC: 86.2 µM (≈ 25 µg/mL)
Penicillium ochrochloron [40]
  Ratio: 10
Aspergillus ochraceus [41]
  Ratio: 10
Aspergillus flavus [42]
  MFC: 86.2 µM (≈ 25 µg/mL)
Candida albicans [43]
  Ratio: 10
